Data as given in article PMC7332231 (Journal of the American Chemical Society, 2020).

Legend:
[1] = molecular target: T1, DPP3 (Homo sapiens, UniProt Q9NY33); test: peptidase substrate assay; type: biochemical
T1 sequence (Q9NY33 2-737): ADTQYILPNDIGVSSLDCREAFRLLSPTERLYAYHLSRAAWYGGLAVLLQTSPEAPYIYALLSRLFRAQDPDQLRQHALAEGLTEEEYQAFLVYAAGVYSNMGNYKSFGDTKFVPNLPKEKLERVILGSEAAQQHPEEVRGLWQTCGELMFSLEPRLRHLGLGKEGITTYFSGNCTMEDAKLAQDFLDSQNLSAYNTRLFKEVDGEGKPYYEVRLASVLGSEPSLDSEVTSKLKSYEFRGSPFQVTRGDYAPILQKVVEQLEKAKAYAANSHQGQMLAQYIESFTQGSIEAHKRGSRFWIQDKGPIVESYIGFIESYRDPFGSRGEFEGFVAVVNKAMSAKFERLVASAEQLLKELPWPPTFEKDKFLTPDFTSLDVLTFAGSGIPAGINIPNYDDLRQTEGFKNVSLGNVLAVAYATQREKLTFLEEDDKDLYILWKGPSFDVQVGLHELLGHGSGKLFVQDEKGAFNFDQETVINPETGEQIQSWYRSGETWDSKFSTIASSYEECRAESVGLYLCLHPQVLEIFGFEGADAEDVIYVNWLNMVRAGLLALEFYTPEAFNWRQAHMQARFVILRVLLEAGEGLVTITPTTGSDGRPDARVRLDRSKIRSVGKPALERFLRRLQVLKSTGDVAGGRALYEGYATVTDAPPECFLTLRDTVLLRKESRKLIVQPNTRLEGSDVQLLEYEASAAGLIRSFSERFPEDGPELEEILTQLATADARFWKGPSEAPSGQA
Summary of the method: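 Purified DPP3 was exposed to test compound over a concentration series, and its catalytic activity was read by a peptidase substrate assay. IC50 was reported with 95% confidence intervals; data are mean ± s.e.m. from n = 3 biologically independent experiments. Y417 engagement was measured by quantitative chemical proteomics with the HHS-482 probe on soluble proteome from HEK293T cells expressing recombinant human DPP3 (n = 2).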

[2] = molecular target: T2, YWHAE (Homo sapiens, UniProt P62258); test: competitive SILAC chemical proteomics in DM93 soluble proteome; type: cell-based
T2 sequence (P62258 1-255): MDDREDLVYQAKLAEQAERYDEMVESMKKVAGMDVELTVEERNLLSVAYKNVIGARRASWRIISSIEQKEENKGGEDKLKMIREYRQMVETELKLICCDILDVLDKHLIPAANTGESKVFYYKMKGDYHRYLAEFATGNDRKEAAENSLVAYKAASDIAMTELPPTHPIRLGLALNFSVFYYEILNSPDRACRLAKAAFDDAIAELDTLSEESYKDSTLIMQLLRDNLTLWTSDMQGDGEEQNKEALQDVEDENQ

[3] = molecular target: glutathione S-transferase Pi (GSTP1) (Homo sapiens, UniProt P09211); test: GSH substrate assay in recombinant GSTP1 lysates; type: biochemical
Chain of glutathione S-transferase Pi (GSTP1) (P09211 2-210): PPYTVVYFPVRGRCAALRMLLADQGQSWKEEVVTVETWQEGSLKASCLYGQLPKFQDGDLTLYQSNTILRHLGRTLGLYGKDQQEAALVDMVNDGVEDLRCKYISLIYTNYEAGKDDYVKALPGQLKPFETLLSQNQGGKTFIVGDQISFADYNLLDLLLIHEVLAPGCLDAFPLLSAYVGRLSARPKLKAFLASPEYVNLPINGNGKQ

IC50 [1]	competitive SILAC chemical proteomics in DM93 soluble proteome (50 μM) [2]	IC50 [3]	SMILES
17 µM	> 6 SILAC ratio (SR)	–	COc1ccc(-c2ncn(S(=O)(=O)c3ccc(-c4ccccc4)cc3)n2)cc1 [JWB142]
–	–	16 µM	O=S(=O)(c1ccc2ccccc2c1)n1cnc(-c2ccncc2)n1 [JWB198]
